Type in all cases: functional
In assay [1] the test system is HeLa. As to the kind of experiment: Cell cycle arrest in human HeLa cells pretreated with 5 uM cyclosporin A for 1 hr assessed as subG1 phase accumulation at 100 uM after 24 hrs by FACS. The method in brief:
(§1)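 HeLa cells pretreated for 1 h with the listed agent (10 mM GSH ethyl ester, 10 µM dexamethasone, 10 µM pifithrin, 100 µM Boc-Asp(OMe)-fmk or 5 µM cyclosporin A), then given 100 µM compound for 24 h. Cells fixed in PBS-MeOH, stained with PI/RNase and analysed by flow cytometry for DNA content. At least three experiments, one representative shown.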

The test system of assay [2] is HeLa. Kind of assay: Cell cycle arrest in human HeLa cells pretreated with 10 uM Dexamethasone for 1 hr assessed as S phase accumulation at 100 uM after 24 hrs by FACS. Put shortly:
as §1
(In general: In flow cytometry, cells or beads pass a laser one at a time.)

For assay [3], the system named is HeLa. Kind of assay: Induction of apoptosis in human HeLa cells assessed as increase p53 expression at 100 uM after 6 hrs by FACS. The method in brief:
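HeLa seeded at 5 × 10^5 cells/dish 48 h before, in DMEM with 10% FCS; medium renewed at 60% confluence, then 100 µM agent (0.1% DMSO final) for 0–24 h. Pooled floating and adherent cells fixed in 1% paraformaldehyde (15 min, 4 °C), permeabilized in 70% EtOH (30 min, 4 °C), then FITC-conjugated mouse anti-p53 mAb (1 h, 37 °C), PI/RNase counterstain; flow cytometry, % p53-positive cells; ≥3 experiments.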

Assay [4] concerns HeLa. Kind of assay: Induction of apoptosis in human HeLa cells assessed as increase in intracellular glutathione-depleted cell population at 50 uM after 24 hrs by FACS. Put shortly:
(§2)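 HeLa cells at 80% confluence got fresh medium and were exposed for 24 h. Adherent and floating cells were pooled, adjusted to (1-2) × 10^6/mL and stained with 25 µM CMF-DA for 30 min at 37 °C. After washing, flow cytometry scored the percentage of GSH-negative cells. At least three experiments.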

In assay [5] the test system is HeLa. As to the kind of experiment: Cell cycle arrest in human HeLa cells pretreated with 100 uM Boc-Asp(OMe)-fmk for 1 hr assessed as G2/M phase accumulation at 100 uM after 24 hrs by FACS. Put shortly: as §1
In assay [6] the test system is HeLa. Kind of assay: Cell cycle arrest in human HeLa cells assessed as S phase accumulation at 25 50 after 24 hrs by FACS. The method in brief: (§3)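 HeLa cells seeded 5 × 10^5 per dish 48 h ahead in DMEM with 10% FCS, then exposed to compound for 24 h (DMSO 0.1% final). Adherent and floating cells pooled, fixed in PBS-MeOH (1:2) at 4 °C for at least 18 h, and stained with PI (50 µg/mL) plus RNase A for 30 min at room temperature. Flow cytometry at 488 nm excitation, doublets gated out; phase percentages taken from DNA histograms.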

Assay [7] concerns HeLa. Kind of assay: Cell cycle arrest in human HeLa cells pretreated with 5 uM cyclosporin A for 1 hr assessed as G2/M phase accumulation at 100 uM after 24 hrs by FACS. Put shortly: as §1
For assay [8], the system named is HeLa. As to the kind of experiment: Cell cycle arrest in human HeLa cells assessed as subG1 phase accumulation at 25 uM after 24 hrs by FACS. Put shortly:
as §3

Assay [9] relates to HeLa. As to the kind of experiment: Cell cycle arrest in human HeLa cells pretreated with 10 mM glutathione ethyl ester for 1 hr assessed as S phase accumulation at 100 uM after 24 hrs by FACS. Put shortly: as §1
Assay [10] concerns HeLa. As to the kind of experiment: Cell cycle arrest in human HeLa cells assessed as G2/M phase accumulation at 100 uM after 24 hrs by FACS. The method in brief: as §3
Assay [11] has as its system HeLa. Kind of assay: Cell cycle arrest in human HeLa cells pretreated with 10 uM Dexamethasone for 1 hr assessed as G2/M phase accumulation at 100 uM after 24 hrs by FACS. The method in brief:
as §1

The subject of assay [12] is HeLa. As to the kind of experiment: Induction of apoptosis in human HeLa cells assessed as increase in intracellular hydrogen peroxide level at 100 uM after 3 hrs by FACS relative to untreated control. The method in brief: (§4)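 HeLa cells at 80% confluence were refed and exposed to 100 µM for 1, 3 or 24 h. They were loaded with 10 µM DCFH-DA for 30 min in the dark, trypsinized and resuspended in PBS. DCF fluorescence was measured by flow cytometry and expressed as fold versus untreated cells. At least three experiments.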

Assay [13] deals with HeLa. Kind of assay: Induction of apoptosis in human HeLa cells pretreated with 10 uM Dexamethasone for 1 hr at 100 uM after 24 hrs by TUNEL assay. Put shortly: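 HeLa in DMEM/10% FCS, untreated or pretreated 1 h with listed inhibitor, then 100 µM agent (0.1% DMSO final) for 24 h. Pooled cells fixed in 1% paraformaldehyde (30 min, 4 °C), 70% EtOH (30 min, −20 °C); strand breaks labelled with TdT/fluorescein-BrdUTP (1 h, 37 °C), PI/RNase counterstain; flow cytometry, % apoptotic cells; ≥3 experiments.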

Assay [14] relates to HeLa. As to the kind of experiment: Cell cycle arrest in human HeLa cells pretreated with 5 uM cyclosporin A for 1 hr assessed as G1 phase accumulation at 100 uM after 24 hrs by FACS. The method in brief:
as §1

Assay [15] concerns HeLa. Kind of assay: Induction of apoptosis in human HeLa cells assessed as increase caspase 3/7 activities at 100 uM after 12 hrs by FACS relative to control. Put shortly: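 After 3–24 h exposure at 100 µM, HeLa cells were trypsinized. 1 × 10^6 cells in DMEM were mixed 1:1 with Z-DEVD-R110 substrate reagent and incubated 1 h at 37 °C, then washed. Released R110 read per cell by flow cytometry (ex 488/em 520 nm) and expressed as fold over untreated cells. At least three runs.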

The test system of assay [16] is HeLa. As to the kind of experiment: Induction of apoptosis in human HeLa cells assessed as increase in intracellular peroxide level at 100 uM after 1 hr by FACS relative to untreated control. Put shortly:
as §4

The test system of assay [17] is HeLa. As to the kind of experiment: Induction of apoptosis in human HeLa cells assessed as increase in intracellular nitric oxide level at 100 uM after 1 hr by FACS relative to untreated control. The method in brief:
(§5)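 HeLa cells at 80% confluence were exposed to 100 µM for 1, 3 or 24 h and then stained with 1 µM DAF-2 for 10 min in the dark. After trypsinization, DAF-2 fluorescence was measured by flow cytometry and taken as fold versus untreated cells. At least three experiments.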

In assay [18] the test system is HeLa. As to the kind of experiment: Cell cycle arrest in human HeLa cells pretreated with 100 uM Boc-Asp(OMe)-fmk for 1 hr assessed as subG1 phase accumulation at 100 uM after 24 hrs by FACS. Put shortly: as §1
The subject of assay [19] is HeLa. Kind of assay: Cell cycle arrest in human HeLa cells assessed as G1 phase accumulation at 25 uM after 24 hrs by FACS. Put shortly: as §3
Assay [20] deals with HeLa. As to the kind of experiment: Cell cycle arrest in human HeLa cells assessed as G1 phase accumulation at 50 uM after 24 hrs by FACS. Put shortly: as §3
Assay [21] deals with HeLa. Kind of assay: Induction of apoptosis in human HeLa cells assessed as increase in intracellular glutathione-depleted cell population at 100 uM after 24 hrs by FACS. The method in brief: as §2
Assay [22] concerns HeLa. Kind of assay: Cell cycle arrest in human HeLa cells assessed as G2/M phase accumulation at 50 uM after 24 hrs by FACS. Put shortly:
as §3

Assay [23] concerns HeLa. Kind of assay: Induction of apoptosis in human HeLa cells assessed as increase in intracellular nitric oxide level at 100 uM after 3 hrs by FACS relative to untreated control. The method in brief: as §5
In assay [24] the test system is HeLa. Kind of assay: Cell cycle arrest in human HeLa cells pretreated with 10 uM Dexamethasone for 1 hr assessed as G1 phase accumulation at 100 uM after 24 hrs by FACS. Put shortly:
as §1

The structures appear in SMILES notation.

On to `CCCCCCCCCCCCC/C=C(/C(=O)OC)[C@@H](O)C(C)=O` [SECOKOTOMOLIDE A], for which the Activity with HeLa [1] is listed as 61.2%; in the assay with HeLa [2], 33.8%; with HeLa [3], 3.2%; in the assay on HeLa [4], 92%; in the assay on HeLa [5] it was 25.7%; in the assay with HeLa [6] it was 20.3%. Also, the Activity in the assay on HeLa [7] worked out at 38.2%; with HeLa [8], 47.7%; in the assay with HeLa [9] it was 8.4%; in the assay with HeLa [10] it was 31%; in the assay with HeLa [11] it was 12.3%; in the assay on HeLa [13], 55.3%. For the same compound, the Activity came out at 47.7% in the assay with HeLa [14]; 74.8% with HeLa [18]; 55.2% with HeLa [19]; 50.8% in the assay with HeLa [20]; 98% with HeLa [21]; 29% with HeLa [22]. Further, the Activity in the assay on HeLa [24] came to 53.9%. In addition, the “fold change (FC)” value was determined as 2.9 in the assay on HeLa [12]; 4.6 in the assay on HeLa [15]; 3.4 with HeLa [16]; 2.1 in the assay with HeLa [17]; 2.1 in the assay with HeLa [23].
